Source: ChEMBL document CHEMBL1124545, “Tricyclic compounds as selective muscarinic receptor antagonists. 3. Structure-selectivity relationships in a series of cardioselective (M2) antimuscarinics” (J Med Chem, 1989)

Key:
[1] = biological target: T1, Muscarinic acetylcholine receptor M3 (Rattus norvegicus, UniProt P08483); experiment: Binding affinity for glandular muscarinic acetylcholine receptor M3 in rat assayed using 0.3 nM [3H]N-methylscopolamine as radioligand
Procedure, shortened: (§1)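 1 mL homogenate incubated 45 min at 30 °C with 0.3 nM [3H]NMS plus varying unlabeled compound. Bound ligand separated by centrifugation, saline-washed pellet scintillation counted. Nonspecific binding defined with 1 µM racemic QNB. Run in quadruplicate.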

[2] = biological target: Muscarinic receptor M2 and M3 (Rattus norvegicus) (UniProt P08483+P10980); experiment: Selectivity ratio for glandular muscarinic receptor 3 and cardiac muscarinic receptor 2 in rat
Muscarinic receptor M2 and M3 (Rattus norvegicus), sequence (P08483 whole entry, looked up, one chain of several): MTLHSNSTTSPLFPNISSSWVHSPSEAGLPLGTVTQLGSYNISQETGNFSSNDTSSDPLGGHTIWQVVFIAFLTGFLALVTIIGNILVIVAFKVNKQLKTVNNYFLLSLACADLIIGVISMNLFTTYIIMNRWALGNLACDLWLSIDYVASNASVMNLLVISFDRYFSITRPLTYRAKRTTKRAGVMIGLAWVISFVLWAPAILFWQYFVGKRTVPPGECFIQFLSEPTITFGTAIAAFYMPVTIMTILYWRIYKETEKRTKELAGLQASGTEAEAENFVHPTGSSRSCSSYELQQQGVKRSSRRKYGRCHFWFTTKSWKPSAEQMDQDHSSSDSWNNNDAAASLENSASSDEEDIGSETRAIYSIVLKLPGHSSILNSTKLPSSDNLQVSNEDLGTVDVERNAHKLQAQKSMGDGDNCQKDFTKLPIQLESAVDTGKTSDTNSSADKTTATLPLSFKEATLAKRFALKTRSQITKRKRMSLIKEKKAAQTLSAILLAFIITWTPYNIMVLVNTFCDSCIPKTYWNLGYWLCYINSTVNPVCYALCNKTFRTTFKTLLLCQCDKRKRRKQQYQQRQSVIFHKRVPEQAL

[3] = biological target: T2, Muscarinic acetylcholine receptor M2 (Rattus norvegicus, UniProt P10980); experiment: Binding affinity to the rat cardiac muscarinic acetylcholine receptor M2 using 0.3 nM [3H]N-methylscopolamine as radioligand
T2 sequence (P10980 whole entry): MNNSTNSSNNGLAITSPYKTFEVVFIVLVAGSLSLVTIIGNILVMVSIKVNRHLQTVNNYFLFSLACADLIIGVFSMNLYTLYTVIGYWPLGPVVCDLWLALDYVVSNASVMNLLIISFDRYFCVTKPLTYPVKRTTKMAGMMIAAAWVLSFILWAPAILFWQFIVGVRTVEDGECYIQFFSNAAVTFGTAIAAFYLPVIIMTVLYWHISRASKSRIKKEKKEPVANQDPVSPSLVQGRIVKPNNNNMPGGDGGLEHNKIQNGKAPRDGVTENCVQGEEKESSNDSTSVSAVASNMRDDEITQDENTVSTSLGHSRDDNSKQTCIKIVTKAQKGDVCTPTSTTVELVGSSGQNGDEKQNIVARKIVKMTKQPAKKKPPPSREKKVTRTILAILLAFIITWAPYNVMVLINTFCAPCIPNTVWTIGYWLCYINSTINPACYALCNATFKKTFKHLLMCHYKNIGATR
Procedure, shortened: (§2)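 Competition against 0.3 nM [3H]NMS in rat total heart homogenate (1:300 in 100 mM NaCl, 10 mM MgCl2, 20 mM HEPES, pH 7.4, cheesecloth-filtered). 1 mL homogenate incubated 45 min at 30 °C with a range of cold ligand concentrations. Pellets obtained by centrifugation, washed twice with saline, solubilized and counted. Nonspecific binding taken with 1 µM racemic QNB. Quadruplicate assays.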

[4] = biological target: T1, Muscarinic acetylcholine receptor M3; experiment: Binding affinity of compound for glandular Muscarinic acetylcholine receptor M3 in rat using 0.3 nM [3H]N-methylscopolamine as radioligand; procedure, shortened: as §1
[5] = biological target: T2, Muscarinic acetylcholine receptor M2; experiment: Binding affinity of compound for cardiac Muscarinic acetylcholine receptor M2 in rat using 0.3 nM [3H]N-methylscopolamine as radioligand; procedure, shortened: as §2
[6] = system: Muscarinic acetylcholine receptors M2 & M3 (Rattus norvegicus); experiment: Selectivity ratio for glandular muscarinic receptor 3 and cardiac muscarinic receptor 2 in rat

T1 sequence (P08483 whole entry): as the sequence (P08483 whole entry, looked up, one chain of several) above

Row | IC50 [1] | Ratio [2] | IC50 [3] | IC50 [4] | IC50 [5] | Ratio [6] | Compound
1 | 1000 nM | 7.1 | 140 nM |  |  |  | CN(C)CC1CCCCN1CC(=O)N1c2ccccc2C(=O)Nc2cccnc21 (centres undefined)
2 | 2000 nM | 28.5 | 70 nM |  |  |  | CCN(CC)CC1CCCCN1CC(=O)N1c2cc(C)ccc2C(=O)Nc2cccnc21 (centres undefined)
3 |  |  |  | 1500 nM | 600 nM | 2.5 | O=C1Nc2cccnc2N(C(=O)CN2CCCCC2CN2CCCCC2)c2ccccc21 (centres undefined)
4 | 1500 nM | 12.5 | 120 nM |  |  |  | CCN(C)CC1CCCCN1CC(=O)N1c2ccccc2C(=O)Nc2cccnc21 (centres undefined)
5 | 3000 nM | 5 | 600 nM |  |  |  | CCNCC1CCCCN1CC(=O)N1c2ccccc2C(=O)Nc2cccnc21 (centres undefined)
6 | 70 nM | 2.3 | 30 nM |  |  |  | CN(CC1CCCCN1CC(=O)N1c2ccccc2C(=O)Nc2cccnc21)C1CCCCCC1 (centres undefined)
7 | > 10000 nM | > 2 | 5000 nM |  |  |  | CCN(CC)CC1CCCCN1C(=O)N1c2ccccc2C(=O)Nc2cccnc21 (centres undefined)
8 | 2000 nM | 13 | 150 nM |  |  |  | CCN(CC)CC1CCCN1CC(=O)N1c2ccccc2C(=O)Nc2cccnc21 (centres undefined)
9 | 4000 nM | 26.6 | 150 nM |  |  |  | CCN(CC)CC1CCCCN1CC(=O)N1c2ccc(Br)cc2C(=O)Nc2cccnc21 (centres undefined)
10 |  | 37.5 | 40 nM |  |  |  | CCN(CC)CC1CCCCN1CC(=O)N1c2cc(Cl)ccc2C(=O)Nc2cccnc21 (centres undefined)
11 | 1500 nM | 2.7 | 560 nM |  |  |  | O=C1Nc2cccnc2N(C(=O)CN2CCCCC2CN2CCCC2)c2ccccc21 (centres undefined)
12 | 15000 nM | 7.5 | 2000 nM |  |  |  | CCN(CC)CC1CCCCCN1CC(=O)N1c2ccccc2C(=O)Nc2cccnc21 (centres undefined)
13 | 4000 nM | < 4 | > 1000 nM |  |  |  | O=C1Nc2cccnc2N(C(=O)CN2CCCCC2CN2CCOCC2)c2ccccc21 (centres undefined)
14 | 200 nM | 2 | 100 nM |  |  |  | CCCCN(C)CC1CCCCN1CC(=O)N1c2ccccc2C(=O)Nc2cccnc21 (centres undefined)
15 | 600 nM | 2.7 | 220 nM |  |  |  | CCN(CC)CC1CCCCN1CCC(=O)N1c2ccccc2C(=O)Nc2cccnc21 (centres undefined)
16 | 1000 nM | 33.3 | 30 nM |  |  |  | CCN(CC)CC1CCCCN1CC(=O)N1c2ccc(C)cc2C(=O)Nc2cccnc21 (centres undefined)
17 | 4000 nM | 40 | 100 nM |  |  |  | CCN(CC)CC1CCCCN1CC(=O)N1c2ccc(Cl)cc2C(=O)Nc2cccnc21 (centres undefined)
18 | 6000 nM | 4 | 1500 nM |  |  |  | CCCN(CCC)CC1CCCCN1CC(=O)N1c2ccccc2C(=O)Nc2cccnc21 (centres undefined)
19 | 150 nM | 2.5 | 60 nM |  |  |  | CN(CC1CCCCN1CC(=O)N1c2ccccc2C(=O)Nc2cccnc21)C1CCCCC1 (centres undefined)
20 | 1000 nM | 3 | 330 nM |  |  |  | CCN(CC)CCC1CCCCN1CC(=O)N1c2ccccc2C(=O)Nc2cccnc21 (centres undefined)
21 | 300 nM | 1.8 | 170 nM |  |  |  | CCN(CC)CC1CCCN(CC(=O)N2c3ccccc3C(=O)Nc3cccnc32)C1 (centres undefined)
22 | 4000 nM | 5 | 800 nM |  |  |  | CCN(CC)CC1CCN(CC(=O)N2c3ccccc3C(=O)Nc3cccnc32)CC1
23 | 2000 nM | 10 | 200 nM |  |  |  | CCc1ccc2c(c1)C(=O)Nc1cccnc1N2C(=O)CN1CCCCC1CN(CC)CC (centres undefined)
24 | 200 nM | 3.3 | 60 nM |  |  |  | CCN(CC)CCCC1CCCCN1CC(=O)N1c2ccccc2C(=O)Nc2cccnc21 (centres undefined)

Row | Compound | IC50 [1] | Ratio [2] | IC50 [3] | IC50 [4] | IC50 [5] | Ratio [6]
25 | CCN(CC)CC1CCCCN1CC(=O)N1c2ccccc2C(=O)Nc2cccnc21 (stereo in doubt; 29) [OTENZEPAD] | 6000 nM |  | 50 nM |  |  | 
26 | CCN(CC)CC1CCCCN1CC(=O)N1c2ccccc2C(=O)Nc2cccnc21 (stereo in doubt; 10) |  | 42.8 |  |  |  | 
27 | CCN(CC)CC1CCCCN1CC(=O)N1c2ccccc2C(=O)Nc2cccnc21 (stereo in doubt; 28) |  | 25 |  |  |  | 
28 | CCN(CC)CC1CCCCN1CC(=O)N1c2ccccc2C(=O)Nc2cccnc21 (stereo in doubt; 28) [OTENZEPAD] | 10000 nM |  | 400 nM |  |  | 
29 | CCN(CC)CC1CCCCN1CC(=O)N1c2ccccc2C(=O)Nc2cccnc21 (stereo in doubt; 29) |  | 120 |  |  |  | 
30 | CCN(CC)CC1CCCCN1CC(=O)N1c2ccccc2C(=O)Nc2cccnc21 (stereo in doubt; 10) [OTENZEPAD] | 6000 nM |  |  |  |  | 
